# ChEMBL document CHEMBL1152647, “Hybrid pharmacophore design and synthesis of isatin-benzothiazole analogs for their anti-breast cancer activity” (Bioorg Med Chem, 2009)
# Activity calls are given as the source filed them. No cut-off for these calls is given here.
# How the values were obtained:
# [1] = Cytotoxicity against human 184B5 cells after 48 hrs by SRB assay; assay type: cell-based
# In short: (§1)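 Cancer lines grown in RPMI 1640 with 10% FBS and 2 mM L-glutamine; 184B5 and MCF10A grown in supplemented mammary epithelial basal medium. 5000–10,000 cells/well seeded, 24 h at 37 °C and 5% CO₂. Seven serially diluted concentrations added, final DMSO ≤0.1%, 48 h exposure. Fixed with 10% TCA (final) at 4 °C, stained with 0.4% SRB, solubilized in 10 mM Tris, A515–564. Growth % = (Ti−Tz)/(C−Tz)×100; GI50 from sigmoidal variable-slope fit; triplicates, ≥2 independent experiments.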
# MCF7 [2] = experiment: Cytotoxicity against human MCF7 cells after 48 hrs by SRB assay; assay type: functional; conditions: MCF7, 48 h; in short: as §1
# MDA-MB-231 [3] = experiment: Cytotoxicity against human MDA-MB-231 cells after 48 hrs by SRB assay; assay type: functional; conditions: MDA-MB-231, 48 h; in short: as §1
# MDA-MB-468 [4] = experiment: Cytotoxicity against human MDA-MB-468 cells after 48 hrs by SRB assay; assay type: functional; conditions: MDA-MB-468, 48 h; in short: as §1
# [5] = Cytotoxicity against human MCF10A cells after 48 hrs by SRB assay; assay type: cell-based, MCF-10A; in short: as §1
# MCF7 [6] = experiment: Cell cycle arrest in human MCF7 cells assessed as accumulation at G2/M phase at 20 uM after 24 hrs by flow cytometry (Rvb=12%); assay type: functional
# In short: (§2)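 MCF7 or MCF10A cells treated with compound at 20 or 40 µM for 24 h, with DMSO-treated negative control. 2.0 × 10⁶ cells pelleted and fixed in ice-cold 70% ethanol (30 min to overnight, −20 °C), then washed in PBS. Stained 30 min at 37 °C with 100 µg/mL PI, 100 µg/mL RNase A, 0.3% NP-40 and 0.1% sodium citrate. DNA content read by flow cytometry; G0/G1, S and G2/M fractions taken from DNA histograms.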
# MDA-MB-231 [7] = experiment: Selectivity ratio of GI50 for human MCF10A cells to GI50 for human MDA-MB-231 cells
# In short: (§3)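 Ratio of non-cancer to cancer GI50, each from 48 h SRB growth assays (seven concentrations, sigmoidal variable-slope fit, triplicates in ≥2 independent experiments).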
# MCF7 [8] = experiment: Cell cycle arrest in human MCF7 cells assessed as accumulation at S phase at 20 uM after 24 hrs by flow cytometry (Rvb=17%); assay type: functional; in short: as §2
# MDA-MB-468 [9] = experiment: Selectivity ratio of GI50 for human 184B5 cells to GI50 for human MDA-MB-468 cells; in short: as §3
# MCF-10A [10] = experiment: Cell cycle arrest in human MCF10A cells assessed as accumulation at S phase at 20 uM after 24 hrs by flow cytometry; assay type: functional, cell-based; in short: as §2
# MCF-10A [11] = experiment: Cell cycle arrest in human MCF10A cells assessed as accumulation at G2/M phase at 20 uM after 24 hrs by flow cytometry; assay type: functional, cell-based; in short: as §2
# MCF7 [12] = experiment: Cell cycle arrest in human MCF7 cells assessed as accumulation at G2/M phase at 40 uM after 24 hrs by flow cytometry; assay type: functional, cell-based; in short: as §2
Structure (SMILES),GI50 at 48 h [1],GI50 (MCF7 [2]),GI50 (MDA-MB-231 [3]),GI50 (MDA-MB-468 [4]),GI50 at 48 h [5],Activity (MCF7 [6]),RatioGI50 (MDA-MB-231 [7]),Activity (MCF7 [8]),RatioGI50 (MDA-MB-468 [9]),Activity (MCF-10A [10]),Activity (MCF-10A [11]),Activity (MCF7 [12])
Cc1ccc2nc(/N=C3\C(=O)N(CN4CCOCC4)c4cccc(Cl)c43)sc2c1,63.5 µM,21.5 µM,37.1 µM,24 µM,62.3 µM,–,–,–,–,–,–,–
O=C1C(=O)N(CN(c2ccccc2)c2ccccc2)c2ccccc21,33.7 µM,23.7 µM,24.8 µM,21.5 µM,73 µM,–,–,–,–,–,–,–
Cc1ccc2nc(/N=C3\C(=O)N(CN4CCCCC4)c4cccc(Br)c43)sc2c1,85.2 µM,39.1 µM,38.2 µM,24 µM,18.4 µM,–,–,–,–,–,–,–
CCN(CC)CN1C(=O)/C(=N\c2nc3ccc(C)cc3s2)c2ccccc21,27.5 µM,74.8 µM,32.7 µM,63.5 µM,20.4 µM,–,–,–,–,–,–,–
CCN(CC)CN1C(=O)C(=O)c2c(Br)cccc21,172 µM,20.2 µM,20.2 µM,11.7 µM,113 µM,38%,5.6,8%,14.7,inactive,inactive,–
CCN(CC)CN1C(=O)C(=O)c2ccccc21,41.7 µM,44.1 µM,60.6 µM,35.9 µM,73.6 µM,–,–,–,–,–,–,–
CCN(CC)CN1C(=O)/C(=N\c2nc3ccc(C)cc3s2)c2c(Cl)cccc21,87.8 µM,19.2 µM,20.4 µM,27.3 µM,43.9 µM,–,–,–,–,–,–,–
O=C1C(=O)N(CN2CCOCC2)c2ccccc21,78.7 µM,52.3 µM,57.6 µM,28.2 µM,72.1 µM,–,–,–,–,–,–,–
CN(C)CN1C(=O)C(=O)c2ccccc21,73.7 µM,40.5 µM,65.6 µM,50.1 µM,150 µM,–,–,–,–,–,–,–
Cc1ccc2nc(/N=C3\C(=O)N(CN(c4ccccc4)c4ccccc4)c4cccc(Br)c43)sc2c1,70.2 µM,30.2 µM,75.1 µM,82.3 µM,67.9 µM,–,–,–,–,–,–,–
O=C1C(=O)N(CN2CCCCC2)c2cccc(Cl)c21,93.7 µM,51.2 µM,26.5 µM,82.8 µM,70.7 µM,–,–,–,–,–,–,–
CCN(CC)CN1C(=O)/C(=N\c2nc3ccc(C)cc3s2)c2c(Br)cccc21,34.3 µM,30.2 µM,28.7 µM,43.1 µM,16.1 µM,–,–,–,–,–,–,–
CCN(CC)CN1C(=O)C(=O)c2c(Cl)cccc21,22.5 µM,34 µM,44.5 µM,28.3 µM,35 µM,–,–,–,–,–,–,–
Cc1ccc2nc(/N=C3\C(=O)N(CN(C)C)c4ccccc43)sc2c1,15.6 µM,29.2 µM,19.2 µM,35.5 µM,13.4 µM,–,–,–,–,–,–,–
O=C1C(=O)N(CN2CCCCC2)c2ccccc21,68 µM,41.2 µM,38 µM,24.1 µM,41.8 µM,–,–,–,–,–,–,–
CN(C)CN1C(=O)C(=O)c2c(Br)cccc21,77.9 µM,57.6 µM,93.7 µM,49 µM,67.8 µM,–,–,–,–,–,–,–

Structure (SMILES),GI50 at 48 h [1],GI50 (MCF7 [2]),GI50 (MDA-MB-231 [3]),GI50 (MDA-MB-468 [4]),GI50 at 48 h [5],Activity (MCF7 [6]),RatioGI50 (MDA-MB-231 [7]),Activity (MCF7 [8]),RatioGI50 (MDA-MB-468 [9]),Activity (MCF-10A [10]),Activity (MCF-10A [11]),Activity (MCF7 [12])
O=C1C(=O)N(CN2CCOCC2)c2cccc(Cl)c21,79.8 µM,29.2 µM,61.5 µM,61.5 µM,78.5 µM,–,–,–,–,–,–,–
Cc1ccc2nc(/N=C3\C(=O)N(CN4CCOCC4)c4ccccc43)sc2c1,30.6 µM,14.6 µM,19.8 µM,17.6 µM,38.5 µM,inactive,–,inactive,–,inactive,inactive,Active
O=C1C(=O)N(CN2CCCCC2)c2cccc(Br)c21,85.2 µM,31.4 µM,30.2 µM,35.3 µM,66.9 µM,–,–,–,–,–,–,–
Cc1ccc2nc(/N=C3\C(=O)N(CN4CCCCC4)c4ccccc43)sc2c1,34.9 µM,37.8 µM,34.5 µM,65.6 µM,38.9 µM,–,–,–,–,–,–,–
CN(C)CN1C(=O)C(=O)c2c(Cl)cccc21,130 µM,87.8 µM,138 µM,107 µM,82.3 µM,–,–,–,–,–,–,–
O=C1C(=O)N(CN(c2ccccc2)c2ccccc2)c2cccc(Br)c21,98.5 µM,110 µM,51.1 µM,63.2 µM,85.8 µM,–,–,–,–,–,–,–
Cc1ccc2nc(/N=C3\C(=O)N(CN(c4ccccc4)c4ccccc4)c4cccc(Cl)c43)sc2c1,67.8 µM,24.3 µM,54 µM,85 µM,70 µM,–,–,–,–,–,–,–
Cc1ccc2nc(/N=C3\C(=O)N(CN4CCOCC4)c4cccc(Br)c43)sc2c1,29.9 µM,12 µM,94.6 µM,24.8 µM,33.2 µM,–,–,–,–,–,–,–
CCN(CC)CCCC(C)Nc1ccnc2cc(Cl)ccc12 (stereo not drawn) [CHLOROQUINE],76.1 µM,–,–,–,81.3 µM,–,–,–,–,–,–,–
O=C1C(=O)N(CN(c2ccccc2)c2ccccc2)c2cccc(Cl)c21,96.8 µM,29.7 µM,31.4 µM,14.3 µM,77.2 µM,–,–,–,–,–,–,–
O=C1C(=O)N(CN2CCOCC2)c2cccc(Br)c21,79.5 µM,65.6 µM,29.7 µM,54 µM,82.3 µM,–,–,–,–,–,–,–
Cc1ccc2nc(/N=C3\C(=O)N(CN(c4ccccc4)c4ccccc4)c4ccccc43)sc2c1,27.2 µM,39.1 µM,34.1 µM,17.7 µM,34 µM,–,–,–,–,–,–,–
Cc1ccc2nc(/N=C3\C(=O)N(CN4CCCCC4)c4cccc(Cl)c43)sc2c1,82.3 µM,30.9 µM,55.8 µM,19.8 µM,30.2 µM,–,–,–,–,–,–,–
Cc1ccc2nc(/N=C3\C(=O)N(CN(C)C)c4cccc(Br)c43)sc2c1,74.8 µM,17.9 µM,49 µM,27.4 µM,21.8 µM,–,–,–,–,–,–,–
Cc1ccc2nc(/N=C3\C(=O)N(CN(C)C)c4cccc(Cl)c43)sc2c1,5.77 µM,20.7 µM,10.9 µM,28.1 µM,7.02 µM,–,–,–,–,–,–,–
